Measurements from PMC8159431 (Chemical Science, 2020).
Like-named read-outs stand apart in the source and are kept apart here.

Tests used:
Type in all cases: binding
[1] = target: tau aggregates (Tau-441 human) (Homo sapiens, UniProt P10636); assay: Fluorimeter assay with aliquots of the tau aggregation; conditions: tau aggregates at different time points
Aβ40 aggregates = Aβ40 aggregates (Homo sapiens, UniProt P05067)
Method in brief: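 Aβ40 aggregates were taken at 90 min, 200 min and 24 h from a compound-free aggregation run and ultracentrifuged. They were titrated with a range of probe concentrations, and fluorescence intensity was read. Kd was obtained by curve fitting (n = 3). Binding ratio is Kd relative to the Kd of the 50% sucrose tau fraction.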

[2] = target: tau (0N4R) aggregates, sucrose gradient fractions (Homo sapiens, UniProt P10636)
tau (0N4R) aggregates, sucrose gradient fractions, sequence (P10636 1-383 isoform P10636-6): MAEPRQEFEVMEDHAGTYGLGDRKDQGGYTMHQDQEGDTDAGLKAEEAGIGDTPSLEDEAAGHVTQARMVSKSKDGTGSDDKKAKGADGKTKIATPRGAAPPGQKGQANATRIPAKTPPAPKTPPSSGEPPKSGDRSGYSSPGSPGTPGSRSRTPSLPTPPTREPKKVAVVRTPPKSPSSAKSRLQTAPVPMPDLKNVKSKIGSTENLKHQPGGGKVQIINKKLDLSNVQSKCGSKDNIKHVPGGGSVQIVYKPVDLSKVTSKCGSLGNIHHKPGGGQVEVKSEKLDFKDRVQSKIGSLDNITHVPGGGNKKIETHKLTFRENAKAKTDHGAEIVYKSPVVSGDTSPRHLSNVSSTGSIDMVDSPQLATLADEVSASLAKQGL
Method in brief: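 Tau aggregates were separated by sucrose gradient ultracentrifugation into 10–50% fractions, and the 20% fraction was characterised by TEM. Each fraction was titrated with the test compound and fluorescence intensity was read. Kd was obtained by curve fitting (n = 3–6). Ratios compare Kd with the 50% sucrose tau Kd, and tau Kd with the Kd for Aβ40 aggregates at 200 min.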

Aβ40 aggregates, sequence (P05067 672-711 limits assumed): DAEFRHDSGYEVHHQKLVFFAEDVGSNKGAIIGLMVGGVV
tau aggregates (Tau-441 human), sequence (P10636 1-441 isoform P10636-8): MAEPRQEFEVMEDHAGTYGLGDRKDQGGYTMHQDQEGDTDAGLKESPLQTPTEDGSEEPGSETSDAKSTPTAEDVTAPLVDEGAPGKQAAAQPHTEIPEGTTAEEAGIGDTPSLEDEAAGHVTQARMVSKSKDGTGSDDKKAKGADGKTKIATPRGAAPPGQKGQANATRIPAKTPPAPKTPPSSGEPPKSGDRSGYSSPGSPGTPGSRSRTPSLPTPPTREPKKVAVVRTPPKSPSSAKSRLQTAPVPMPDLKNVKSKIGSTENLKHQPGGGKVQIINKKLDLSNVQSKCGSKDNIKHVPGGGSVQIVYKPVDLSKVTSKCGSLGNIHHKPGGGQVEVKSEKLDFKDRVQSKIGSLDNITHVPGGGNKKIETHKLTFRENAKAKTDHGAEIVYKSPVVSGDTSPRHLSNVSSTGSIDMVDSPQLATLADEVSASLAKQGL

emission spectrum shift over the tau aggregation [1]: No emission spectrum shifts | binding ratio (Kd compared with the 50% sucrose tau Kd) (Aβ40 aggregates; 200 minute Aβ): 5 | binding ratio (Kd compared with the 50% sucrose tau Kd) (Aβ40 aggregates; 24 hour Aβ): 3 | Kd (Aβ40 aggregates; Aβ40 aggregates at 90 min): no binding affinity | Kd (Aβ40 aggregates; Kd, Aβ40 aggregates at 200 min): 930 ± 300 nM | Kd (Aβ40 aggregates; Kd, Aβ40 aggregates at 24 h): 650 ± 190 nM | binding ratio (Kd compared with the 50% sucrose tau Kd) ([2]; 10% sucrose tau): 148 | binding ratio (Kd compared with the 50% sucrose tau Kd) ([2]; 20% sucrose tau): 14 | binding ratio (Kd compared with the 50% sucrose tau Kd) ([2]; 30% sucrose tau): 26 | binding ratio (Kd compared with the 50% sucrose tau Kd) ([2]; 40% sucrose tau): 6 | binding ratio (Kd compared with the 50% sucrose tau Kd) ([2]; 50% sucrose tau): 1 | Kd ([2]; 10% sucrose tau fraction): 29600 ± 2100 nM | Kd ([2]; 20% sucrose tau fraction): 2750 ± 570 nM | Kd ([2]; 40% sucrose tau fraction): 1290 ± 200 nM | Kd ([2]; 50% sucrose tau fraction): 200 ± 10 nM
Compound: O=C(O)Cc1cc(-c2ccc(C(=O)O)s2)sc1-c1ccc(-c2sc(-c3ccc(C(=O)O)s3)cc2CC(=O)O)s1 [pFTAA, 3''',4'-bis(carboxymethyl)-[2,2':5',2'':5'',2''':5''',2''''-quinquethiophene]-5,5''''-dicarboxylic acid]
